# Experiments:
# Mus musculus [1] = assay: Inhibition of nicotine-induced antinociception in mouse at 100 ug/kg, sc after 5 mins by hot plate test relative to control; format: functional
# Mus musculus [2] = assay: Effect on hypothermia in sc dosed mouse after 30 mins; format: functional; details: 0.5 h
# Mus musculus [3] = assay: Antinociceptive activity in mouse at 10 mg/kg, sc after 5 mins by tail flick test relative to control; format: functional; details: route subcutaneous
# Rattus norvegicus = species on record: Rattus norvegicus; assay: Selectivity ratio of IC50 for rat alpha7 nAChR to IC50 for rat alpha4beta2 nAChR
# Mus musculus [4] = assay: Effect on spontaneous activity in sc dosed mouse after 5 mins; format: functional
# Mus musculus [5] = assay: Antinociceptive activity in mouse at 10 mg/kg, sc by hot plate test relative to control; format: functional; details: route subcutaneous
# Mus musculus [6] = assay: Inhibition of nicotine-induced antinociception in mouse at 10000 ug/kg, sc after 5 mins by hot plate test relative to control; format: functional
# Mus musculus [7] = assay: Inhibition of nicotine-induced antinociception in mouse at 1000 ug/kg, sc after 5 mins by hot plate test relative to control; format: functional
# [8] = target: Neuronal acetylcholine receptor subunit alpha-7 (Rattus norvegicus) (UniProt Q05941); assay: Agonist activity at rat alpha7 nAChR expressed in Xenopus laevis oocytes assessed as stimulation of acetylcholine-induced current at 100 uM by two-electrode voltage clamp electrophysiological analysis relative to acetylcholine; format: cell-based
# Outline: (§1)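 Rat receptors expressed in Xenopus oocytes, two-electrode voltage clamp. Current evoked by 100 µM test compound was compared with the mean of three preceding ACh applications. The response was expressed as a percentage of the maximal ACh response.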
# Mus musculus [9] = assay: Inhibition of nicotine-induced antinociception in mouse at 100 ug/kg, sc after 5 mins by tail flick test relative to control; format: functional
# [10] = target: Neuronal acetylcholine receptor; alpha3/beta4 (Rattus norvegicus) (UniProt P04757+P12392); assay: Agonist activity at rat alpha3beta4 nAChR expressed in Xenopus laevis oocytes assessed as stimulation of acetylcholine-induced current at 100 uM by two-electrode voltage clamp electrophysiological analysis relative to acetylcholine; format: cell-based; outline: as §1
# [11] = target: Neuronal acetylcholine receptor subunit alpha-7 (Rattus norvegicus) (UniProt Q05941); assay: Antagonist activity at rat alpha7 nAChR expressed in Xenopus laevis oocytes assessed as inhibition of acetylcholine-induced current at 100 uM by two-electrode voltage clamp electrophysiological analysis relative to acetylcholine; format: cell-based
# Mus musculus [12] = assay: Antinociceptive activity in sc dosed mouse after 5 mins by tail flick test; format: functional
# Mus musculus [13] = assay: Antinociceptive activity in sc dosed mouse by hot plate test; format: functional
# [14] = target: T1, Neuronal acetylcholine receptor; alpha4/beta2 (Rattus norvegicus) (UniProt P09483+P12390); assay: Agonist activity at rat alpha4beta2 nAChR expressed in Xenopus laevis oocytes assessed as stimulation of acetylcholine-induced current at 100 uM by two-electrode voltage clamp electrophysiological analysis relative to acetylcholine; format: cell-based; outline: as §1
# Mus musculus [15] = assay: Inhibition of nicotine-induced antinociception in sc dosed mouse after 5 mins by hot plate test; format: functional
# [16] = target: T1, Neuronal acetylcholine receptor; alpha4/beta2 (Rattus norvegicus); assay: Antagonist activity at rat alpha4beta2 nAChR expressed in Xenopus laevis oocytes assessed as inhibition of acetylcholine-induced current at 100 uM by two-electrode voltage clamp electrophysiological analysis relative to acetylcholine; format: cell-based
# Mus musculus [17] = assay: Inhibition of nicotine-induced antinociception in sc dosed mouse after 5 mins by tail flick test; format: functional
# [18] = target: Neuronal acetylcholine receptor; alpha3/beta4 (Rattus norvegicus, UniProt P04757+P12392); assay: Agonist activity at rat alpha3beta4 nAChR expressed in Xenopus laevis oocytes assessed as stimulation of acetylcholine-induced current by two-electrode voltage clamp electrophysiological analysis; format: cell-based
# [19] = target: Neuronal acetylcholine receptor; alpha4/beta2 (Rattus norvegicus, UniProt P09483+P12390); assay: Antagonist activity at rat alpha4beta2 nAChR expressed in Xenopus laevis oocytes assessed as inhibition of acetylcholine-induced current by two-electrode voltage clamp electrophysiological analysis; format: cell-based
# Outline: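 Two-electrode voltage clamp on rat α4β2, α3β4 or α7 nAChRs expressed in Xenopus oocytes. Compounds were tested across a concentration range to build concentration-inhibition curves. Data were fitted to I = Imax/[1+(IC50/X)^n] to derive IC50 and Hill coefficient.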
# Neuronal acetylcholine receptor subunit alpha-7 (Rattus norvegicus), sequence (Q05941 whole entry): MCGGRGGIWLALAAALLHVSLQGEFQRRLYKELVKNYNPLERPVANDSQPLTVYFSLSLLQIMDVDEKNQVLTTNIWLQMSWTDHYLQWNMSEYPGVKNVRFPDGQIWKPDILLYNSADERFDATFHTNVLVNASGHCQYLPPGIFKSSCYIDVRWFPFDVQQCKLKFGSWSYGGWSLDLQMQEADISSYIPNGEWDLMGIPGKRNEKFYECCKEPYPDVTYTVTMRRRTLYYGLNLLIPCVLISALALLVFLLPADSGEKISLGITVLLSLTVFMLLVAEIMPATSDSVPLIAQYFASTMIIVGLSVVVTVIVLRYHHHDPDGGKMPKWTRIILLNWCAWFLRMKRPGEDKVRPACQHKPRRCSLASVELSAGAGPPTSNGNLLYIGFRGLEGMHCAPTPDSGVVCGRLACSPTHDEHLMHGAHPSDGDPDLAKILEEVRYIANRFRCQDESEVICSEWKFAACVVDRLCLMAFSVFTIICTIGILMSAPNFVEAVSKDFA
# Neuronal acetylcholine receptor; alpha3/beta4, sequence (P04757 whole entry): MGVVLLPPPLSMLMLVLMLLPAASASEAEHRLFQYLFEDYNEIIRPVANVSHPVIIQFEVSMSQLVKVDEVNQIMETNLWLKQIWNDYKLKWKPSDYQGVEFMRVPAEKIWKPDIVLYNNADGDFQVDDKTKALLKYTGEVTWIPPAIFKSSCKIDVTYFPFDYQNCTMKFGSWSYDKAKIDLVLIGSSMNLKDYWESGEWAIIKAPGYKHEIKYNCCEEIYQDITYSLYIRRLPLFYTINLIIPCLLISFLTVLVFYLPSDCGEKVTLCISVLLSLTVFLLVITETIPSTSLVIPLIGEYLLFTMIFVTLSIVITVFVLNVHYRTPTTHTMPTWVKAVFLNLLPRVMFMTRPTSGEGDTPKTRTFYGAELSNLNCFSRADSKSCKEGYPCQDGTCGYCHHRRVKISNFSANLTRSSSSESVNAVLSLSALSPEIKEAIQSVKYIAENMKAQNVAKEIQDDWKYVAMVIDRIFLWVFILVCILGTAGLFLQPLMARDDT
# Neuronal acetylcholine receptor; alpha3/beta4, sequence (P12392 whole entry): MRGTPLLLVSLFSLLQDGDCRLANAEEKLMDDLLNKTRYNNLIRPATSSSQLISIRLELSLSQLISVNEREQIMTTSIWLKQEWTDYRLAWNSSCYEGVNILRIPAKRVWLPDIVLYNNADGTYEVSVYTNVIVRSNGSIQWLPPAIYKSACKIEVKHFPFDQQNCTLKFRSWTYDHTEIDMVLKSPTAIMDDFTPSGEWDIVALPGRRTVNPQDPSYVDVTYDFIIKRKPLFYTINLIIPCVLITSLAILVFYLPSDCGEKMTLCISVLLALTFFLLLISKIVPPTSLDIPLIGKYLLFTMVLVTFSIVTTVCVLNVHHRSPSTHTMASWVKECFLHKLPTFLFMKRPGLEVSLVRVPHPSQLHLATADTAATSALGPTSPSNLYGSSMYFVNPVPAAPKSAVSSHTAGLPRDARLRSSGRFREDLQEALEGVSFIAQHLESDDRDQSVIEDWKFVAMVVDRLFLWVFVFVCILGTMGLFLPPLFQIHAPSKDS
# Neuronal acetylcholine receptor; alpha4/beta2, sequence (P09483 whole entry): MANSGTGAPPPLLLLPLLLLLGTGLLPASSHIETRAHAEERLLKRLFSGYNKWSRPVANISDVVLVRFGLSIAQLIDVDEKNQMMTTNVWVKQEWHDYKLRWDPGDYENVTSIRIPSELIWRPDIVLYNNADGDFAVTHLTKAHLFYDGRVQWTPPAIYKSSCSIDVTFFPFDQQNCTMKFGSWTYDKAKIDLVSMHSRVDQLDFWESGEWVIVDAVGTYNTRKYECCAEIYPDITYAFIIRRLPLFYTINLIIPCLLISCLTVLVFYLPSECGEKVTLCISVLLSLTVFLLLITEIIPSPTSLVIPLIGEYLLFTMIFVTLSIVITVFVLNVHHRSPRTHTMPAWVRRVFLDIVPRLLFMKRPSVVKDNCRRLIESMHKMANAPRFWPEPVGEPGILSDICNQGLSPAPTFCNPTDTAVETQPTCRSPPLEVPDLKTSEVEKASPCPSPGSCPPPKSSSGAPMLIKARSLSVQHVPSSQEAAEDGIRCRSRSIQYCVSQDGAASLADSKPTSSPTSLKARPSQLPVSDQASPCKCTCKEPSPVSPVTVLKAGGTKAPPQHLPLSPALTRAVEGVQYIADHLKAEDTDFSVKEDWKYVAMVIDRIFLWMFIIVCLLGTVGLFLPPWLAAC
# Neuronal acetylcholine receptor; alpha4/beta2, sequence (P12390 whole entry): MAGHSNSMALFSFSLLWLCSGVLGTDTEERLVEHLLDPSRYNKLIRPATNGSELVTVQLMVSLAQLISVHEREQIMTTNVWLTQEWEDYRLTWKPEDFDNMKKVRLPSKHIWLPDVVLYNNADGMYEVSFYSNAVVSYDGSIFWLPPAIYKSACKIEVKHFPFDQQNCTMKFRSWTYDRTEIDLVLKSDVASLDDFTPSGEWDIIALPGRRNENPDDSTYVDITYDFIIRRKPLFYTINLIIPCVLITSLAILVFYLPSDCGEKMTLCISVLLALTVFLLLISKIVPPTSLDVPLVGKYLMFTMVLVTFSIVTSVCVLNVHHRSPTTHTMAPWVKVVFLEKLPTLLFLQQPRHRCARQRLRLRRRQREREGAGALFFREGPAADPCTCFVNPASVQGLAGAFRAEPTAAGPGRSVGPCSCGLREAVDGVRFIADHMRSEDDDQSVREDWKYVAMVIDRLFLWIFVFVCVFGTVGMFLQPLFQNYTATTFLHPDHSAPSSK
structure (smiles),measurement,setting,value
COc1ccc(-c2cc([C@H]3C[C@H]4CC[C@H]3N4)cnc2F)cn1 (racemic),inhibition in vivo at 0.1 mg/kg,Mus musculus [1],0%
O=[N+]([O-])c1ccc(-c2cc([C@H]3C[C@H]4CC[C@H]3N4)cnc2F)cc1 (racemic),ED50,Mus musculus [2],0.21 mg/kg
same,Activity,Mus musculus [3],5%
same,Ratio IC50,Rattus norvegicus,10
same,ED50,Mus musculus [4],0.22 mg/kg
O=[N+]([O-])c1cccc(-c2cc(C3CC4CCC3N4)cnc2F)c1 (racemic),Activity,Mus musculus [5],20%
same,Activity,Mus musculus [3],3%
same,ED50,Mus musculus [4],6.5 mg/kg
COc1cc(-c2cc([C@H]3C[C@H]4CC[C@H]3N4)cnc2F)ccn1 (racemic),inhibition in vivo at 10 mg/kg,Mus musculus [6],40%
Fc1ncc(C2CC3CCC2N3)cc1-c1cccnc1 (racemic),inhibition in vivo at 1 mg/kg,Mus musculus [7],10%
same,Emax,[8],7%
Fc1ccc(-c2cc([C@H]3C[C@H]4CC[C@H]3N4)cnc2F)cn1 (racemic),inhibition in vivo at 0.1 mg/kg,Mus musculus [9],1%
same,inhibition in vivo at 0.1 mg/kg,Mus musculus [1],1%
same,Emax,[10],9%
Nc1cc(-c2cc([C@H]3C[C@H]4CC[C@H]3N4)cnc2F)ccn1 (racemic),Emax,[8],10%
Nc1ccc(-c2cc([C@H]3C[C@H]4CC[C@H]3N4)cnc2F)cn1 (racemic),Imax,[11],50%
Clc1ccc(C2CC3CCC2N3)cn1 (centres undefined) [EPIBATIDINE],ED50,Mus musculus [12],0.006 mg/kg
same,ED50,Mus musculus [13],0.004 mg/kg
same,ED50,Mus musculus [4],0.001 mg/kg
same,Emax,[8],150%
same,Emax,[14],131%
same,Emax,[10],97%
CN1CCC[C@H]1c1cccnc1 [NICOTINE],ED50,Mus musculus [2],1 mg/kg
same,ED50,Mus musculus [4],0.5 mg/kg
same,Emax,[8],43%
same,Emax,[14],40%
same,Emax,[10],37%
c1cnc2cc3c(cc2n1)[C@@H]1CNC[C@H]3C1 [VARENICLINE],ED50,Mus musculus [2],2.8 mg/kg
same,AD50,Mus musculus [15],0.47 mg/kg
same,Activity,Mus musculus [5],10%
same,Activity,Mus musculus [3],11%
same,Imax,[16],38%
same,AD50,Mus musculus [17],0.0002 mg/kg
same,ED50,Mus musculus [4],2.1 mg/kg
same,Emax,[8],74%
same,EC50,[18],55 µM
same,Emax,[14],13%
same,Emax,[10],66%
same,IC50,[19],0.2 µM

# From ChEMBL document CHEMBL3124759, “Synthesis, nicotinic acetylcholine receptor binding, and antinociceptive properties of 2'-fluoro-3'-(substituted pyridinyl)-7-deschloroepibatidine analogues” (J Med Chem, 2014)
